Fewer inactive variants are shown than the library holds.
B1: tRNA (parent)
chain: CUCUCGGUAGCCAAGUUGGUUUAAGGCGCAAGACUUUAAUUUAUCACUACGAAAUCUUGAGAUCGGGCGUUCGACUCGCCCCCGGGAGAUUUUUUCCUCGAGCAA

Variants of: B1
Test: nonsense suppression (GFP-seq) (ratio to wild type); higher = more function; SUP4oc tRNA, yeast GFP reporter sort-seq
Summary of the method: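 Raffinose/galactose medium with 80 mg/L adenine was used to grow yeast carrying genome-integrated tRNA variants (~3% random-mutation library), RFP, and a galactose-driven GFP ochre reporter. Cells went into GFP/RFP bins, which were Illumina-sequenced, and variants with ≥100 reads and ≥30 cells were scored. Nonsense suppression (GFPSEQ) is the per-bin median GFP/RFP weighted by estimated cell share and expressed relative to the unmutated parent tRNA.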
U4G A13G U16C showed a nonsense suppression of 0.0797. With G6A G7U A54C the nonsense suppression was ≤ 0.026. For G61A U76C, the nonsense suppression was 0.775. In the case of C3A G15U G25A, the nonsense suppression is reported as ≤ 0.026. In the case of U57C A89G, the nonsense suppression is reported as ≤ 0.026. In the case of A30G C64U, the nonsense suppression is reported as 0.0605. With A9C G61C G73C the nonsense suppression was ≤ 0.026. With A23G G59C C64G C77U G78A the nonsense suppression was ≤ 0.026. With A23U G65A the nonsense suppression was ≤ 0.026. For G15U G18A U58C G85U, the nonsense suppression was ≤ 0.026. For C3G G15C U58G G88C, the nonsense suppression was 0.344. With G25A G26C the nonsense suppression was ≤ 0.026. A30U G85U gave a nonsense suppression of 0.0315. For U35G U55C G61C G73U, the nonsense suppression was ≤ 0.026. For A54C C80G, the nonsense suppression was 0.0733. For U63G G69A, the nonsense suppression was 0.116. With U4C A23U A54G G59U G67C the nonsense suppression was ≤ 0.026. C72U G78A showed a nonsense suppression of 0.0322. For U2C A23G A62C G67A, the nonsense suppression was ≤ 0.026. For G6C U35G, the nonsense suppression was ≤ 0.026. With A13U A31U the nonsense suppression was 0.193. Variant C27U G61C has a nonsense suppression of 0.0306. With G7U A9C U16C U57C the nonsense suppression was ≤ 0.026. For C34A U63A C82G, the nonsense suppression was ≤ 0.026. U16C A31G U57C gave a nonsense suppression of 0.922. For A74U G84C, the nonsense suppression was ≤ 0.026. For U8C U35G U71A, the nonsense suppression was ≤ 0.026. For U17A G18U, the nonsense suppression was ≤ 0.026. In the case of C5G G6A A33U U35G U70C, the nonsense suppression is reported as ≤ 0.026. C27U A31U gave a nonsense suppression of 0.0324. With U20G U71G the nonsense suppression was ≤ 0.026. With C12U G78U the nonsense suppression was 0.0326. With A14U G61C C79U the nonsense suppression was ≤ 0.026. With G25C G28C A62U the nonsense suppression was ≤ 0.026. For U21C A30G, the nonsense suppression was 0.967. For A13U A54C G66A A74C G86A, the nonsense suppression was ≤ 0.026. With U8A A24C C79G the nonsense suppression was ≤ 0.026. For C29U G84A, the nonsense suppression was 0.0288. Work on U16C U55C yielded a nonsense suppression of 0.769. For C11U G18A, the nonsense suppression was ≤ 0.026. With U20C U55C the nonsense suppression was 0.0996. In the case of A13C C75G, the nonsense suppression is reported as 1.15. For U55A A60C C75U G78C C79G A89G, the nonsense suppression was ≤ 0.026. Work on A23G A30U yielded a nonsense suppression of 0.0397. U21C A24U gave a nonsense suppression of 0.194. C1U U4A showed a nonsense suppression of 0.0473. With A23U C75A the nonsense suppression was ≤ 0.026. With G32U U76C the nonsense suppression was ≤ 0.026. G61A G78U gave a nonsense suppression of 0.0402. With C5U U55G C68A A74U the nonsense suppression was ≤ 0.026. For C27U U35A U58A G65A G78C, the nonsense suppression was ≤ 0.026. With U20A C75G the nonsense suppression was 0.473. Work on U4C A13G C29U yielded a nonsense suppression of 0.221. For U16C U22C G61C, the nonsense suppression was 0.207. In the case of A62U U71G, the nonsense suppression is reported as ≤ 0.026. G28C A60C gave a nonsense suppression of 0.235. U4G A54U showed a nonsense suppression of 0.469. In the case of G85A G88C, the nonsense suppression is reported as ≤ 0.026. For G6U U17C G28U U55C G69U G88U, the nonsense suppression was ≤ 0.026. Work on C1A G85U yielded a nonsense suppression of 0.03. In the case of A13C U57A G66A, the nonsense suppression is reported as ≤ 0.026. With G7C G73U the nonsense suppression was ≤ 0.026. With G7U C27U U35A A74C the nonsense suppression was ≤ 0.026. In the case of C1U G7U G15A U35A A62G, the nonsense suppression is reported as ≤ 0.026. For G28U G78U, the nonsense suppression was 0.0435. In the case of C27U U71C C77G, the nonsense suppression is reported as ≤ 0.026. For U63A G67A, the nonsense suppression was ≤ 0.026. In the case of U2A U4G G18A, the nonsense suppression is reported as ≤ 0.026. With C12G A54G U57G A60U C77U the nonsense suppression was ≤ 0.026. In the case of A9C U20A, the nonsense suppression is reported as 0.183. In the case of A9C U63G, the nonsense suppression is reported as 0.0362. In the case of C27U G65U, the nonsense suppression is reported as ≤ 0.026. For C12A C34U, the nonsense suppression was 0.94. In the case of U21G G67U U71A, the nonsense suppression is reported as ≤ 0.026. With U16G A30G C64G the nonsense suppression was ≤ 0.026. In the case of U8A G67C U71G, the nonsense suppression is reported as ≤ 0.026. In the case of C56U G88U, the nonsense suppression is reported as ≤ 0.026. For C11U, the nonsense suppression was ≤ 0.026. In the case of A14G A30U, the nonsense suppression is reported as 0.0337. In the case of C3A U35G, the nonsense suppression is reported as ≤ 0.026. U17A U22G showed a nonsense suppression of 1.03. With C1G C5G A31C G73A the nonsense suppression was ≤ 0.026. For G61C C77U, the nonsense suppression was 0.0267. For A9U G25U, the nonsense suppression was ≤ 0.026. For A31U G73U, the nonsense suppression was ≤ 0.026. In the case of C1U U17G, the nonsense suppression is reported as ≤ 0.026. For A23U G78U, the nonsense suppression was 0.0382. In the case of A33G G86C, the nonsense suppression is reported as 0.0374. For U4C G61U, the nonsense suppression was 1.02. Variant U4C C12U has a nonsense suppression of 0.745. With C1G A9C G18U U71G the nonsense suppression was ≤ 0.026. In the case of C27U G85A, the nonsense suppression is reported as 0.207. For U2G C27U A30G C79U C83A, the nonsense suppression was ≤ 0.026. In the case of C29A G65C U71G, the nonsense suppression is reported as ≤ 0.026. Variant A13C G84C has a nonsense suppression of 0.0388. In the case of G7A U16G G26C U71G, the nonsense suppression is reported as ≤ 0.026. With U8G A13C G28C C64U U70A C72U G84U the nonsense suppression was ≤ 0.026. In the case of A54G C79U, the nonsense suppression is reported as 0.0263. U4G G66A gave a nonsense suppression of 0.0774. In the case of G15C G67A, the nonsense suppression is reported as ≤ 0.026. In the case of A31U U55G G67C, the nonsense suppression is reported as ≤ 0.026. A9U U16A gave a nonsense suppression of 0.13. A62G G78U gave a nonsense suppression of 0.0339. With A23G G84U G86U the nonsense suppression was ≤ 0.026. With C27U C77A the nonsense suppression was ≤ 0.026. Work on G61U G78U yielded a nonsense suppression of 0.165. With G61U G67A the nonsense suppression was 0.135. Variant A9U A74U has a nonsense suppression of 0.106. In the case of U20C C64U, the nonsense suppression is reported as 0.0503. In the case of U2G G28U U35C, the nonsense suppression is reported as ≤ 0.026. Work on A13C U17G C75A yielded a nonsense suppression of 1.1. In the case of U8C A14C C34U, the nonsense suppression is reported as ≤ 0.026. In the case of U35A G73U G84C, the nonsense suppression is reported as ≤ 0.026. For C5G G25C G69C C80A, the nonsense suppression was ≤ 0.026. Variant U63C C82U has a nonsense suppression of 0.449. U21G A60C gave a nonsense suppression of 0.0285. In the case of A13U U16A G85U, the nonsense suppression is reported as 0.173. Work on U17C A87G yielded a nonsense suppression of 0.226. For C3A U70G, the nonsense suppression was ≤ 0.026. In the case of U16A U22G C79U, the nonsense suppression is reported as 0.208. Variant A13C A62G has a nonsense suppression of 0.0702. A60U G67A gave a nonsense suppression of 0.0457. With G7A U20G C34U U57C C64A C79U G88C the nonsense suppression was ≤ 0.026. In the case of G25A C75G G78A, the nonsense suppression is reported as ≤ 0.026. U22G A30U showed a nonsense suppression of 0.184. With C3A U57A C80U A89U the nonsense suppression was ≤ 0.026. Variant A13U A74U has a nonsense suppression of 0.051. With C11G A30U the nonsense suppression was ≤ 0.026. Variant G78U C82U has a nonsense suppression of 0.105. Work on U4G A87C yielded a nonsense suppression of 0.0794. For U4A U17A U22C, the nonsense suppression was 0.0499. With A30U C64U the nonsense suppression was ≤ 0.026. Work on U2C U4G yielded a nonsense suppression of 0.0326. With G15A U63G C75G the nonsense suppression was ≤ 0.026. In the case of A9C A60C, the nonsense suppression is reported as 0.0924. For G59A G61A U71G G78U, the nonsense suppression was ≤ 0.026. C29U A30C showed a nonsense suppression of 0.196. In the case of C34U A60C C72A, the nonsense suppression is reported as ≤ 0.026. For U21C G26U G67A C80G, the nonsense suppression was ≤ 0.026. In the case of A14U G86C, the nonsense suppression is reported as ≤ 0.026. G66C G78A gave a nonsense suppression of 0.0452. Variant A54C C75U has a nonsense suppression of 1.22. With C3G A30G C34G U55G G69C C79A the nonsense suppression was ≤ 0.026. A13U U20A showed a nonsense suppression of 0.189. G25C gave a nonsense suppression of 0.185. A24C C29U gave a nonsense suppression of 0.751. In the case of G32U U71C G84A, the nonsense suppression is reported as ≤ 0.026. With C27A U55C the nonsense suppression was 0.0902. With U21G U57G the nonsense suppression was ≤ 0.026. For U8A A9G U58A C72G C79A, the nonsense suppression was ≤ 0.026. For A23U G32U U63G C68A U70A A74C, the nonsense suppression was ≤ 0.026. With U57A G67U U76C the nonsense suppression was ≤ 0.026. In the case of G61C G73A, the nonsense suppression is reported as 0.213. For C3A A23C G26A U58A G78C, the nonsense suppression was ≤ 0.026. With U4C U22C G86A the nonsense suppression was 1.16. A14G A60G gave a nonsense suppression of 0.0456. With A13U A24G G26C G32C A89C the nonsense suppression was ≤ 0.026. C3U U76A showed a nonsense suppression of 0.0398. For G61U C80U, the nonsense suppression was 0.677. In the case of U2G C11U U55G A60U C82G G86C G88U, the nonsense suppression is reported as ≤ 0.026. With G78A G86A G88C the nonsense suppression was ≤ 0.026. Work on G73A G84A yielded a nonsense suppression of 0.191. For A14U G32C G88U, the nonsense suppression was ≤ 0.026. With A30C A54U A60G A74U the nonsense suppression was ≤ 0.026. For U22C G26A U57G, the nonsense suppression was ≤ 0.026. G10A G78U showed a nonsense suppression of 0.0324. A31G C83A gave a nonsense suppression of 0.0481.
